Measurements as given in the EternaBench riboswitch data.

Test system: MS2 coat protein
Experiment: apparent Kd, MS2 coat protein; higher = weaker binding; RNA-MaP array
Method in brief: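 In Tris-HCl pH 7.5 buffer with KCl, MgCl2, BSA, DTT, tRNA and Tween20, with or without input ligand, fluorescently labeled MS2 coat protein at 1.5 nM to 3 μM was incubated at room temperature with designed RNAs. The RNAs had been transcribed on an Illumina sequencing chip from sequenced DNA templates, and incubation ran 0.8–1.5 h at the lowest to 10–20 min at the highest concentrations. Apparent Kd is the median of binding-curve fits for individual clusters. Designs measured on fewer than 10 clusters were excluded.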

[1] = designed as: OFF switch for theophylline, no ligand
[2] = ligand present: theophylline, designed as: OFF switch for theophylline
[3] = designed as: OFF switch for flavin mononucleotide, no ligand
[4] = ligand present: flavin mononucleotide, designed as: OFF switch for flavin mononucleotide
[5] = designed as: ON switch for flavin mononucleotide, no ligand
[6] = ligand present: flavin mononucleotide, designed as: ON switch for flavin mononucleotide
[7] = designed as: OFF switch for tryptophan, no ligand
[8] = ligand present: tryptophan, designed as: OFF switch for tryptophan

In the case of “UGUCAAUCGCCGGAUACCAGCCUAACUGAAGGAAAUCUAAACAUGAGGAUCACCCAUGUAGGCCCUUGGCAGCCGAGUAAGUACA”, the “apparent Kd” value [1] is reported as 40.3 nM and the “apparent Kd” value [2] is reported as 125 nM.

With “GCAAAGUGAUCGGCCGCCACUGCAAUGCUUAAUGGAGGUCCACAUGAGGAUCACCCAUGUCUUCCCAGGACCGGGAUCUCGAGUU” the “apparent Kd” value (designed as: ON switch for tryptophan, no ligand) was 60.7 nM and the “apparent Kd” value (ligand present: tryptophan, designed as: ON switch for tryptophan) was 66.9 nM.

In the case of “CUGAGGUUAGGAUAUCUUCUGUUAUCUUCACGAUGAUAAACAGAGAAGGAACAUGAGGAUCACCCAUGUGGUCU”, the “apparent Kd” value [3] is reported as 135 nM and the “apparent Kd” value [4] is reported as 99.8 nM.

“GUCAGGUGGACAGGAUAUCGUGCUCGUAGACAUGAGGAUCACCCAUGUUCGCUCUUCUUCGGCAUCGAGAAGGGUCUCCAAUCU” was tested, and the “apparent Kd” value [3] was 34.8 nM and the “apparent Kd” value [4] was 35.8 nM.

“UAGAAUUAAGGAUAUACAGGAUCCGUACAAAUAUUGAUAGGACAUGAGGAUCACCCAUGUAGAAGGUAAGGCAG” was tested, and the “apparent Kd” value [3] was 21.1 nM and the “apparent Kd” value [4] was 17.2 nM.

“CCUGAACGGGACAUGAGGAUCACCCAUGUAUGAGACUCAAAGAAGGAUAUCUUACAUACAGUUCGAGAGAAGGUCUAGCAAACG” was tested, and the “apparent Kd” value [3] was 86.5 nM and the “apparent Kd” value [4] was 54.9 nM.

“AUAAAACAUGAGGAUCACCCAUGUAUAGAAAGCGCAGGAUAUAGGUGAUCAUAGUACUAUCAAGAAGGGCGGAACC” was tested, and the “apparent Kd” value [5] was 217 nM and the “apparent Kd” value [6] was 184 nM.

With “ACAUGAGGAUCACCCAUGUUGAACUACCAUCGAGGACCGGUACGGCCGCCACUCGCGUUCUCCUUAGCAUCAAGGUCCGCGAAAC” the “apparent Kd” value [7] was 13.3 nM and the “apparent Kd” value [8] was 12.7 nM.

For “CUCGAGUCAGGAUAUAUUAACAGAACUUCCUAAAUGGACGAAUAGAAGGGACAUGAGGAUCACCCAUGUUUGGC”, the “apparent Kd” value [3] was 11.8 nM and the “apparent Kd” value [4] was 11 nM.

For “AACACGCUGGUAGGAUAUUACAACAUGAUGACUCGUCCAAGAAACAACAUGAGGAUCACCCAUGUUAAGAAGGACCACAAGAAA”, the “apparent Kd” value [3] was 7.13 nM and the “apparent Kd” value [4] was 7.92 nM.

“CGCAAUUCCUGAGGAUAUUGGCAGCGACAUGAGGAUCACCCAUGUGACCAUUUGGUGUUUUGUGUCAAGAAGGCAGCCCAUGAG” was tested, and the “apparent Kd” value [3] was 44.9 nM and the “apparent Kd” value [4] was 33.8 nM.

In the case of “AAAACUAAAGUCAGGAUAUAACGAAUCGAAGAUAGAUAGAAGGGACAUGAGGAUCACCCAUGUGAGGAAGACAA”, the “apparent Kd” value [3] is reported as 13.1 nM and the “apparent Kd” value [4] is reported as 11.1 nM.

For “UUACGGCCGGAAGGAUAUUGUGGCUCCGGAGUAACAUGAGGAUCACCCAUGUGAAUCAAACACAACAAGAAGGUCCCAAAUAGG”, the “apparent Kd” value [5] was 15.9 nM and the “apparent Kd” value [6] was 15.5 nM.

For “GAGAGGAGGGAGAAGGAGAUAGUCUUCGGCAAUCUAGGAUAUCCACGUAGGGAAUCUCACAUGAGGAUCACCCAUGUUCAGCCG”, the “apparent Kd” value [3] was 34.8 nM and the “apparent Kd” value [4] was 31.7 nM.

In the case of “GGUGAAUUAGUGAGGAUAUGAUAGACAAACAAAAUACAGAAGGCACAUGAGGAUCACCCAUGUGACGGAGAGAA”, the “apparent Kd” value [3] is reported as 6.31 nM and the “apparent Kd” value [4] is reported as 5.93 nM.

In the case of “GUUGCCCAGCGAGGAUAUGUGAACCGGCUGCUCACAGAAGGCGCAAAUGAUUUUCAUUAUUCCCGACAUGAGGAUCACCCAUGU”, the “apparent Kd” value [3] is reported as 21.9 nM and the “apparent Kd” value [4] is reported as 16.3 nM.

For “GAUGACUUAGGAUAUCAAAUUCUCGACAUGAGGAUCACCCAUGUGUAUCCGCCAGGUUAGUGAGAAGGAAGUUGGA”, the “apparent Kd” value [3] was 91.3 nM and the “apparent Kd” value [4] was 77.8 nM.

“GUACGGUUCCAAGGAUAUGAUAGGUGACAUGAGGAUCACCCAUGUGCCGGUGGUGGGAGCGAGGAUCAGAAGGUGGCCAGCGGU” was tested, and the “apparent Kd” value [5] was 60 nM and the “apparent Kd” value [6] was 45.4 nM.

In the case of “AUAACAGUGUCGGCCGCCACUAGAACACAUGAGGAUCACCCAUGUGGUGGUACCUCCUAAGACGAUAGGACCGGGACCCAUCUAC”, the “apparent Kd” value [7] is reported as 134 nM and the “apparent Kd” value [8] is reported as 95.2 nM.

“AAAACGCAACUCGAUACCAGUACACUGAGUCUUCGCCACGACAUGAGGAUCACCCAUGUGUACCCUUGGCAGCGACAGAGCCACA” was tested, and the “apparent Kd” value [1] was 53.9 nM and the “apparent Kd” value [2] was 261 nM.

In the case of “CGUCUAGUUGAGAAGGAUUCGGCGUCGGUCAUGUUAAUCUGGAAACAUGAGGAUCACCCAUGUCAAUAGGAUAUCAGGGCACUA”, the “apparent Kd” value [3] is reported as 11.2 nM and the “apparent Kd” value [4] is reported as 12.8 nM.

In the case of “AGAAUGUCAGGAUAUACUCGCUAUGUCGCCAAGUCACGCCGACAUGAGGAUCACCCAUGUAGAAGGGACAAGUA”, the “apparent Kd” value [3] is reported as 12.9 nM and the “apparent Kd” value [4] is reported as 11.7 nM.

For “GUCAUUGCGGAGGAUAUAAAGCAAACCAAGAUGUUAGAAGGCCGGACAUGAGGAUCACCCAUGUGAUUGCACGC”, the “apparent Kd” value [3] was 17.6 nM and the “apparent Kd” value [4] was 15 nM.

“GGACGUGGGCAGGAUAUGCGAAUUGAUUGAGCGGCAGAAGGGCCUACAUGAGGAUCACCCAUGUAGAUGCUUAC” was tested, and the “apparent Kd” value [3] was 5.4 nM and the “apparent Kd” value [4] was 11.7 nM.

“GGAUGCUCGACUCAGGAUAUACACACCGCAACAUGAGGAUCACCCAUGUAAUACGAACAAUGCACGUAGAAGGGAGGUUAACUCGA” was tested, and the “apparent Kd” value [5] was 46.4 nM and the “apparent Kd” value [6] was 19.1 nM.

With “UACUCGACUUAGAAGGGUUUGUGGACAGCCAGUGGCGUGCGUACAUGAGGAUCACCCAUGUCUCAACAGGAUAUAAGCAUUAGC” the “apparent Kd” value [3] was 35 nM and the “apparent Kd” value [4] was 27 nM.

In the case of “AUUAUGUAAGGAUAUCGAGAAAUAAAGAAUCUAGUCAGCCACGAGAAGGAACAUGAGGAUCACCCAUGUGGAUA”, the “apparent Kd” value [3] is reported as 13.8 nM and the “apparent Kd” value [4] is reported as 12.2 nM.

For “CAUAGAGCUAAGAAGGCGUACGGAGACAGCAUACGAGGAUAUUAACGUCCAUGAACAUGAGGAUCACCCAUGUCGAAAACCAAA”, the “apparent Kd” value [5] was 8.42 nM and the “apparent Kd” value [6] was 8.15 nM.

For “UCACUACAGUAGAAGGUAGGUACAUGAGGAUCACCCAUGUGGUAGGGAGAUUUACACUGUUUCGCUAAGGAUAUACUGGCCAAU”, the “apparent Kd” value [3] was 207 nM and the “apparent Kd” value [4] was 125 nM.

“AUUAGGCUGCAGGAUAUGAAUCAUGUAACAAUUUCAGAAGGGCAUACAUGAGGAUCACCCAUGUAGUGAUCCGC” was tested, and the “apparent Kd” value [3] was 109 nM and the “apparent Kd” value [4] was 220 nM.

With “GUUAUCGAACAUGAGGAUCACCCAUGUCAGAGCGGCCGACAGAGAAGGCCAAUUGACAAAUGAUUGGAGGAUAUCUGUACUUUU” the “apparent Kd” value [5] was 19.3 nM and the “apparent Kd” value [6] was 7.57 nM.

“UAUUUUGCGAAGAAGGAAGCCUCACUGGAAUGCUUAGGAUAUUCUCGCGUGGAGCACAUGCACAUGAGGAUCACCCAUGUACCG” was tested, and the “apparent Kd” value [5] was 28.7 nM and the “apparent Kd” value [6] was 20.1 nM.

“UAUGUACGUAGGGACAUGAGGAUCACCCAUGUGGUCCGUAUUAGAAGGACGAAUACCGAUAAAACGUAGGAUAUAAUAACUCCG” was tested, and the “apparent Kd” value [3] was 134 nM and the “apparent Kd” value [4] was 148 nM.

With “CUAGAAGACACGGAGGAUAUGUUGUGUAUUACAUGAGGAUCACCCAUGUUCGGAAGUACCGAUUGACAGAAGGCCGUGCAAUCGCU” the “apparent Kd” value [5] was 6.66 nM and the “apparent Kd” value [6] was 5.73 nM.

In the case of “AUUUGGCGUAGUGUUGCUCGUGGGAUAAAACGAGGACCGGUACGGCCGCCACUCGAUGAUUAACAUGAGGAUCACCCAUGUAAAU”, the “apparent Kd” value [7] is reported as 24.6 nM and the “apparent Kd” value [8] is reported as 104 nM.

In the case of “UGAAAUUACGGAGGAUAUCUAUUUACAUGAGGAUCACCCAUGUCCCAGCUACUGCUAUUAUCCGCAGAGAAGGCCGGUGAGUCC”, the “apparent Kd” value [5] is reported as 171 nM and the “apparent Kd” value [6] is reported as 105 nM.

With “GCACGGAAAGGAUAUACAUGAGGAUCACCCAUGUUUCUUCUCAGGGCAAUUACCACAUGUAGAAGGUUCUCCAG” the “apparent Kd” value [3] was 29.4 nM and the “apparent Kd” value [4] was 39.8 nM.

In the case of “AAAAGAAGCUGAGGAUAUUGGUUAACAUGAGGAUCACCCAUGUCGUUGGUGGAAAACACCUGACGCAAGAAGGCAGACACUUAU”, the “apparent Kd” value [5] is reported as 15.7 nM and the “apparent Kd” value [6] is reported as 7.81 nM.

“UCACUUGUCUAGAAGGGUCGGCACAUGAGGAUCACCCAUGUAAAUGGCUGGUUCAAAUAAUUUUGACAGGAUAUAGAGAGCACU” was tested, and the “apparent Kd” value [3] was 16.6 nM and the “apparent Kd” value [4] was 50.4 nM.

With “CACAUGAGGAUCACCCAUGUCUACGAAAGAUGUAGGGAAAAGAGAAGGUGGAGGGAACUGCCAGCCAAGGAUAUCUGCACUCGA” the “apparent Kd” value [3] was 31.8 nM and the “apparent Kd” value [4] was 33.3 nM.

“ACUCUCGGCUAAGGAUAUCUCCGACUGACCAAUAGAGAAGGUAGUCGACGUGCGAUCAGACAUGAGGAUCACCCAUGUGAAAUC” was tested, and the “apparent Kd” value [5] was 7.07 nM and the “apparent Kd” value [6] was 7.14 nM.

For “UUCUUACAUGAGGAUCACCCAUGUCUACACCCUACAGGAUAUGAUGCGGUGAAGACCAAUUCAGAAGGGUAAGGUC”, the “apparent Kd” value [5] was 84.1 nM and the “apparent Kd” value [6] was 22.9 nM.

With “UACAAACAUGAGGAUCACCCAUGUAGUGAUACCAGCAUAACAGAUUGCCCUUGGCAGCACCGGUUUGUACUCAAACGAAGUACGG” the “apparent Kd” value (designed as: ON switch for theophylline, no ligand) was 64.2 nM and the “apparent Kd” value (ligand present: theophylline, designed as: ON switch for theophylline) was 52.3 nM.

In the case of “CAAGAGUUGUACAUUGUGAGGCGUCGGGAACGAGGACCGGUACGGCCGCCACUCGAAAAUUAACAUGAGGAUCACCCAUGUACAC”, the “apparent Kd” value [7] is reported as 70.8 nM and the “apparent Kd” value [8] is reported as 47.7 nM.

For “ACGAGCCUAGGAUAUACAUGAGGAUCACCCAUGUGACUGAACACUCCGGUAUGUGCGGGUAGAAGGAGGUUCCA”, the “apparent Kd” value [3] was 16.3 nM and the “apparent Kd” value [4] was 16.8 nM.

With “CCGCCACGUCAAGGAUAUGCACGGGAGCCCGUAGCAGAAGGUGAGGCGAACGCCAUCCCACAUGAGGAUCACCCAUGUACGGGC” the “apparent Kd” value [5] was 786 nM and the “apparent Kd” value [6] was 202 nM.

With “GGUGUUCCUCUAGGAUAUAGCGAUACAUGAGGAUCACCCAUGUUACUCCAGCGCGGCGGAUCGCUCUAGAAGGAGACAUAGCCA” the “apparent Kd” value [3] was 75.1 nM and the “apparent Kd” value [4] was 53.4 nM.
